TRPC4 PAM – positive allosteric modulators of TRPC4, primary screen, cell-based, mouse TRPC4beta, HEK293 mu-opioid, Fluo-4 calcium; AID 2227, 2009; B-score at 10 µM; hit rate 0.42% among 310,000; DAMGO EC20, Fluo-4 Ca2+ flux; hits give high values; Short transient receptor potential channel 4 (Mus musculus), Q9QUQ5;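 active = B-score of calcium response area above 5 SD of library B-scores, with initial fluorescence ratio within 5 SD of library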;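 note: B-score of integrated fluorescence ratio over time as area under calcium response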
TRPC6 act – mouse TRPC6 channel activators, primary screen, cell-based, HEK293, membrane potential dye | hit rate 0.13% among 310,000 | AID 2550, 2010 | B-score at 10 µM | HEK293-TRPC6 membrane potential dye fluorescence; hits give high values | Short transient receptor potential channel 6 (Mus musculus), Q61143;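 active = B-score of the integrated fluorescence ratio above library mean plus 3 SD, and starting fluorescence ratio within library mean plus 5 SD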;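 note: higher score means more depolarization so channel activation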
TRPC4 act – activators of mouse TRPC4 channel, primary screen, Fluo4 calcium, HEK293 TRPC4beta/mu-opioid cells; Short transient receptor potential channel 4 (Mus musculus), Q9QUQ5; Fluo4 calcium fluorescence; hits give high values; B-score at 10 µM; hit rate 0.49% among 310,000; AID 2237, 2010;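 active = B-score above 5 SD of library B-scores, and initial fluorescence ratio not above library mean plus 5 SD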;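 note: positive B-score marks a calcium rise read as TRPC4 activation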
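Assay system: HEK293 stable line with TRPC4beta plus mu-opioid receptor; schedule: 45 min room-temperature Fluo4 loading, 110 s read; technique: kinetic Fluo4 calcium fluorescence; evaluation: integrated baseline-normalised fluorescence ratio, converted to per-well B score; controls: buffer (low) and maximal DAMGO (high)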
Kir21 block – inhibitors of mouse Kir2.1 inward-rectifier potassium channel; Inward rectifier potassium channel 2 (Mus musculus), P35561; HEK293-Kir2.1, FluxOR thallium flux fluorescence; hits give low values; B-score at 10 µM; hit rate 0.85% among 310,000;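 active = fluorescence ratio B-score at or below minus 3 SD of library scores, with starting-brightness B-score within 2 SD, cut at about -4.2 in these data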;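 note: channel flux triggered by added potassium and thallium sulfate stimulus; B-score of peak minus minimum fluorescence over baseline after thallium stimulus; more negative B-score means stronger Kir2.1 block with less thallium influx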
Target sequence (P35561 whole entry, looked up): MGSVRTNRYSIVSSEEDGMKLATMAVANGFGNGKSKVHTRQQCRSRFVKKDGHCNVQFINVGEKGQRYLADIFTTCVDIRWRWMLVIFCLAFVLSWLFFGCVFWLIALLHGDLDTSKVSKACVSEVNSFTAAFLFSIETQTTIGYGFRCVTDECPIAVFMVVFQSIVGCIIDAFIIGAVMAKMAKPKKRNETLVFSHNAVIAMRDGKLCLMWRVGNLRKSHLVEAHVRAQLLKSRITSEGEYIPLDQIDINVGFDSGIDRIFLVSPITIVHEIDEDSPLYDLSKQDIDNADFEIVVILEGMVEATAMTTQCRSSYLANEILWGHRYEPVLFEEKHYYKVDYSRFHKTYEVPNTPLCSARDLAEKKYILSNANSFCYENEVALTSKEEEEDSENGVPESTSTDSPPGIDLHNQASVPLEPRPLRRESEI
TRPC6 inh – mouse TRPC6 channel inhibitors, primary screen, cell-based, HEK293, membrane potential dye; B-score at 10 µM; ACh-evoked depolarization; hits give low values; Short transient receptor potential channel 6 (Mus musculus), Q61143; hit rate 1.1% among 310,000; AID 2553, 2010;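 active = B-score under library mean minus 3 SD, initial fluorescence not abnormally high, positive integrated signal ratio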;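 note: B-score derived from integrated fluorescence ratio over the kinetic read; more negative B-score means stronger inhibition of depolarization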
TRPC4 inh – inhibitors of mouse TRPC4 channel, primary screen, Fluo4 calcium, HEK293 TRPC4beta/mu-opioid cells | DAMGO-evoked Fluo4 calcium flux; hits give low values | B-score at 10 µM | hit rate 0.39% among 300,000 | AID 2247, 2010;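 active = B-score over 3 SD under the library average, no early fluorescence shift, positive overall ratio signal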
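Assay system: TRPC4beta/mu-opioid receptor HEK293 cell line; compound dosing: single concentration per test compound; detection: Fluo4 Ca2+ flux fluorescence; evaluation: per-well B score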
HEK293 TRPC6 ctr – parental HEK293 membrane potential modulation, confirmation, counter-screen for TRPC6 modulator project, cell-based | membrane potential dye fluorescence | shares compounds with TRPC6 inh | hit rate 51% among 2,400 | AID 488924, 2010 | membrane potential signal change, % at 10 µM;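 active = membrane potential signal moves up or down beyond 5 SD from buffer-only wells, on both duplicate plates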
HEK293 MPD ctr 2 – parental HEK293 nonspecific activity of TRPC6 modulators, second screen | inhibition, % at 10 µM | hit rate 14% among 2,400 | shares compounds with TRPC6 inh | membrane potential dye fluorescence; after compound, maximal acetylcholine stimulation | AID 488926;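 active = membrane potential signal drops by more than 5 SD from the mean control signal, in both duplicate plates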;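 note: plate controls were acetylcholine ECmax control wells for no effect and buffer only wells for full effect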
TRPC4/MOR mod – TRPC4 modulation by TRPC6 hit compounds, confirmation, selectivity assay for TRPC6 modulator project, cell-based, HEK293 TRPC4/mu-opioid, membrane potential dye, mouse; shares compounds with TRPC6 inh; membrane potential fluorescence; percent change from control (negative = decrease, positive = increase), % at 10 µM; hit rate 69% among 2,400; AID 488927, 2010;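 active = membrane potential signal moved up or down beyond 5 SD of buffer control wells, in both duplicate plates, actives on both sides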;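 note: plate controls were assay buffer wells for no effect and DAMGO maximal-effect wells for full effect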
TRPC4 ctr inh 2 – second selectivity test of TRPC6 modulators against mouse TRPC4. shares compounds with TRPC6 inh. HEK293 TRPC4/mu-opioid, membrane potential dye fluorescence; stimulated with maximal-effect DAMGO. inhibition, % at 10 µM. hit rate 55% among 2,400;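 active = drop in membrane potential signal beyond 5 SD of the control wells in both duplicate plates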;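 note: TRPC4 counter screen for TRPC6 hits run under conditions tuned for TRPC6 not TRPC4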
TRPC6 inh conf – mouse TRPC6 channel inhibitors, confirmation, HEK293 cells, membrane potential dye, duplicate; shares compounds with TRPC6 inh; ACh-evoked depolarization; inhibition, % at 10 µM; hit rate 43% among 3,300; AID 488960, 2010;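 active = fluorescence ratio falls more than 5 SD below the full-stimulation control mean, in both duplicate runs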;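 note: integrated fluorescence ratio of peak minus minimum over baseline after agonist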
TRPC6 act confirm – mouse TRPC6 channel activators, confirmation, HEK293 cells, membrane potential dye, duplicate; shares compounds with TRPC6 inh; activation, % at 10 µM; hit rate 11% among 2,800; HEK293-TRPC6 membrane potential dye fluorescence, FDSS;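 active = ratio signal rise beyond 5 SD above unstimulated control wells' mean, seen in both duplicate runs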;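 note: plate controls were buffer EC0 wells for no effect and acetylcholine ECmax response for full effect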
Active calls of the source: *; i = inactive; . = no result given. This is a sample that favours compounds with a hit; in the whole collection about 2.9% have one here.

SMILES	TRPC4 PAM	TRPC6 act	TRPC4 act	Kir21 block	TRPC6 inh	TRPC4 inh	HEK293 TRPC6 ctr	HEK293 MPD ctr 2	TRPC4/MOR mod	TRPC4 ctr inh 2	TRPC6 inh conf	TRPC6 act confirm
Cc1ccc(-c2csc(N=C(N)N)n2)c(C)c1	i	i	i	-8.3*	-5.5*	i	94%*	i	12%*	52%*	i	.
COc1cc(/C=N/NC(=O)CNC(=O)c2ccccc2)ccc1OC(=O)c1cccs1	i	13*	i	-2.9	-7.6*	i	i	i	i	i	i	82%*
Cc1ccc(CNC(=O)c2cc3c(=O)n4ccccc4nc3n(CC3CCCO3)c2=N)cc1 (centres undefined)	11*	i	i	-1.3	-6.2*	i	i	i	-36%*	52%*	64%*	i
Cc1ccn2c(Nc3ccccc3C)c(-c3cccnc3)nc2c1	i	i	i	-0.57	-5.7*	i	-166%*	i	-32%*	77%*	46%*	i
CS(=O)(=O)N(CC(=O)NCc1ccccc1Cl)C1CCCCC1	i	i	i	-1.6	-6.5*	i	134%*	i	22%*	i	i	.
CC1(C)CC(=O)C(C=NCCN2CCN(C3CC(=O)N(c4ccc(F)cc4)C3=O)CC2)=C(O)C1 (centres undefined)	i	i	i	-0.84	i	i	.	.	.	.	.	.
CCCCCCC(=O)N1CCC(c2nc3c(nnn3Cc3ccccc3Cl)c(=O)[nH]2)CC1	i	14*	i	0.04	-11*	i	131%*	i	22%*	i	74%*	127%*
CCOC(=O)c1c(CN2CCN(CCO)CC2)n(C)c2cc(Br)c(OC)cc12	i	i	i	-2.2	i	i	.	.	.	.	.	.
Cc1ccc(S(=O)(=O)N2CCN(C(=O)c3cccc(-n4cccc4)c3)CC2)cc1	i	14*	i	-1.1	-13*	i	i	i	i	i	i	i
CCc1nc(N=C(N)N)nc2ccccc12	i	i	i	-0.02	i	i	.	.	.	.	.	.
c1ccc(N2CCN(c3ccccc3)C2c2cccnc2)cc1	i	i	i	-2.8	-5.6*	i	i	i	18%*	31%*	i	.
COc1ccc(C(=O)N/N=C/c2ccc(OC(=O)c3ccccc3)cc2)cc1	i	i	i	-0.9	i	i	.	.	.	.	.	.

Bioassay records (PubChem BioAssay)
